Measured values reported in ChEMBL document CHEMBL1921735, “Antibacterial optimization of 4-aminothiazolyl analogues of the natural product GE2270 A: identification of the cycloalkylcarboxylic acids” (J Med Chem, 2011).
≈ marks a conversion by molar mass, not a printed value. Calls of active or inactive are those of the source.

How the values were obtained:
Staphylococcus aureus [1] = test: Antibacterial activity against methicillin-resistant Staphylococcus aureus isolate A4.018 by CLSI M07-A8 method; assay type: functional
Streptococcus pneumoniae = test: Antibacterial activity against Streptococcus pneumoniae by CLSI M07-A8 method; assay type: functional, organism-based
Procedure, shortened: (§1)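 Broth microdilution MIC run per CLSI M07-A8 (2009).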

Enterococcus faecalis = test: Antibacterial activity against Enterococcus faecalis ATCC 29212 by CLSI M07-A8 method; assay type: functional; procedure, shortened: as §1
Staphylococcus aureus [2] = test: Antibacterial activity against GE2270-A-resistant Staphylococcus aureus harboring tufA G258D mutant gene by CLSI M07-A8 method; assay type: functional
Enterococcus faecium = test: Antibacterial activity against Enterococcus faecium 7130724 by CLSI M07-A8 method; assay type: functional; procedure, shortened: as §1
Streptococcus pyogenes = test: Antibacterial activity against Streptococcus pyogenes ATCC BAA-595 by CLSI M07-A8 method; assay type: functional; procedure, shortened: as §1

| Compound | MIC (Staphylococcus aureus [1]) | Activity (Streptococcus pneumoniae) | MIC (Enterococcus faecalis) | MIC (Staphylococcus aureus [2]) | MIC (Enterococcus faecium) | MIC (Streptococcus pyogenes) | Activity (Staphylococcus aureus [2]) |
| --- | --- | --- | --- | --- | --- | --- | --- |
| CNC(=O)C[C@@H]1NC(=O)c2csc(n2)-c2ccc(-c3nc(NC(=O)OC(C)(C)C)cs3)nc2-c2csc(n2)-c2csc(n2)[C@H]([C@@H](O)c2ccccc2)NC(=O)CNC(=O)c2nc(sc2COC)[C@H](C(C)C)NC(=O)c2nc1sc2C | > 128 µg/mL | Active | > 128 µg/mL | > 32 µg/mL | > 128 µg/mL | > 128 µg/mL | – |
| CNC(=O)C[C@@H]1NC(=O)c2csc(n2)-c2ccc(-c3nc(NC(=O)CCCC(=O)O)cs3)nc2-c2csc(n2)-c2csc(n2)[C@H]([C@@H](O)c2ccccc2)NC(=O)CNC(=O)c2nc(sc2COC)[C@H](C(C)C)NC(=O)c2nc1sc2C | 0.25 µg/mL (≈ 0.207 µM) | Active | 0.25 µg/mL (≈ 0.207 µM) | – | 0.5 µg/mL (≈ 0.413 µM) | 8 µg/mL (≈ 6.61 µM) | inactive |
| CNC(=O)C[C@@H]1NC(=O)c2csc(n2)-c2ccc(-c3nc(NC(C)=O)cs3)nc2-c2csc(n2)-c2csc(n2)[C@H]([C@@H](O)c2ccccc2)NC(=O)CNC(=O)c2nc(sc2COC)[C@H](C(C)C)NC(=O)c2nc1sc2C | 2 µg/mL (≈ 1.76 µM) | Active | 1 µg/mL (≈ 0.878 µM) | > 32 µg/mL | 1 µg/mL (≈ 0.878 µM) | > 32 µg/mL | – |
| CNC(=O)C[C@@H]1NC(=O)c2csc(n2)-c2ccc(-c3nc(NC(=O)OCCC[C@H](N)C(=O)O)cs3)nc2-c2csc(n2)-c2csc(n2)[C@H]([C@@H](O)c2ccccc2)NC(=O)CNC(=O)c2nc(sc2COC)[C@H](C(C)C)NC(=O)c2nc1sc2C | 8 µg/mL (≈ 6.37 µM) | Active | 8 µg/mL (≈ 6.37 µM) | – | 32 µg/mL (≈ 25.5 µM) | 8 µg/mL (≈ 6.37 µM) | inactive |
| CNC(=O)C[C@@H]1NC(=O)c2csc(n2)-c2ccc(-c3nc(NC(=O)[C@H]4CC[C@@H]4C(=O)O)cs3)nc2-c2csc(n2)-c2csc(n2)[C@H]([C@@H](O)c2ccccc2)NC(=O)CNC(=O)c2nc(sc2COC)[C@H](C(C)C)NC(=O)c2nc1sc2C | 0.25 µg/mL (≈ 0.205 µM) | Active | 0.25 µg/mL (≈ 0.205 µM) | – | 0.5 µg/mL (≈ 0.409 µM) | 4 µg/mL (≈ 3.27 µM) | – |
| CNC(=O)C[C@@H]1NC(=O)c2csc(n2)-c2ccc(-c3nc(NC(=O)OCC(C)(C)N)cs3)nc2-c2csc(n2)-c2csc(n2)[C@H]([C@@H](O)c2ccccc2)NC(=O)CNC(=O)c2nc(sc2COC)[C@H](C(C)C)NC(=O)c2nc1sc2C | 2 µg/mL (≈ 1.65 µM) | Active | 1 µg/mL (≈ 0.825 µM) | – | 1 µg/mL (≈ 0.825 µM) | 8 µg/mL (≈ 6.6 µM) | inactive |
| CNC(=O)C[C@@H]1NC(=O)c2csc(n2)-c2ccc(-c3nc(NC(=O)[C@H]4CC[C@@H](C(=O)O)CC4)cs3)nc2-c2csc(n2)-c2csc(n2)[C@H]([C@@H](O)c2ccccc2)NC(=O)CNC(=O)c2nc(sc2COC)[C@H](C(C)C)NC(=O)c2nc1sc2C | 0.25 µg/mL (≈ 0.2 µM) | Active | 0.125 µg/mL (≈ 0.1 µM) | – | 0.25 µg/mL (≈ 0.2 µM) | 4 µg/mL (≈ 3.2 µM) | – |
| CNC(=O)C[C@@H]1NC(=O)c2csc(n2)-c2ccc(-c3nc(NC(=O)c4ccnc(C(=O)O)c4)cs3)nc2-c2csc(n2)-c2csc(n2)[C@H]([C@@H](O)c2ccccc2)NC(=O)CNC(=O)c2nc(sc2COC)[C@H](C(C)C)NC(=O)c2nc1sc2C | 8 µg/mL (≈ 6.42 µM) | Active | 2 µg/mL (≈ 1.61 µM) | – | 8 µg/mL (≈ 6.42 µM) | > 32 µg/mL | – |
| CNC(=O)C[C@@H]1NC(=O)c2csc(n2)-c2ccc(-c3nc(NC(=O)C(C)(C)CCCC(C)(C)C(=O)O)cs3)nc2-c2csc(n2)-c2csc(n2)[C@H]([C@@H](O)c2ccccc2)NC(=O)CNC(=O)c2nc(sc2COC)[C@H](C(C)C)NC(=O)c2nc1sc2C | 4 µg/mL (≈ 3.09 µM) | Active | 1 µg/mL (≈ 0.772 µM) | – | 1 µg/mL (≈ 0.772 µM) | > 32 µg/mL | inactive |
| CNC(=O)C[C@@H]1NC(=O)c2csc(n2)-c2ccc(-c3nc(NC(=O)/C=C\C(=O)O)cs3)nc2-c2csc(n2)-c2csc(n2)[C@H]([C@@H](O)c2ccccc2)NC(=O)CNC(=O)c2nc(sc2COC)[C@H](C(C)C)NC(=O)c2nc1sc2C | 1 µg/mL (≈ 0.837 µM) | Active | 1 µg/mL (≈ 0.837 µM) | – | 2 µg/mL (≈ 1.67 µM) | 16 µg/mL (≈ 13.4 µM) | inactive |
| CNC(=O)C[C@@H]1NC(=O)c2csc(n2)-c2ccc(-c3nc(NC(=O)c4ccc(C(=O)O)cc4)cs3)nc2-c2csc(n2)-c2csc(n2)[C@H]([C@@H](O)c2ccccc2)NC(=O)CNC(=O)c2nc(sc2COC)[C@H](C(C)C)NC(=O)c2nc1sc2C | 0.125 µg/mL (≈ 0.1 µM) | Active | 0.125 µg/mL (≈ 0.1 µM) | – | 0.125 µg/mL (≈ 0.1 µM) | 4 µg/mL (≈ 3.21 µM) | – |
| CNC(=O)C[C@@H]1NC(=O)c2csc(n2)-c2ccc(-c3nc(NC(=O)NCCC(=O)O)cs3)nc2-c2csc(n2)-c2csc(n2)[C@H]([C@@H](O)c2ccccc2)NC(=O)CNC(=O)c2nc(sc2COC)[C@H](C(C)C)NC(=O)c2nc1sc2C | 1 µg/mL (≈ 0.825 µM) | Active | 1 µg/mL (≈ 0.825 µM) | > 32 µg/mL | 2 µg/mL (≈ 1.65 µM) | 8 µg/mL (≈ 6.6 µM) | – |
| CNC(=O)C[C@@H]1NC(=O)c2csc(n2)-c2ccc(-c3nc(-n4cnc(C(=O)O)c4)cs3)nc2-c2csc(n2)-c2csc(n2)[C@H]([C@@H](O)c2ccccc2)NC(=O)CNC(=O)c2nc(sc2COC)[C@H](C(C)C)NC(=O)c2nc1sc2C | 4 µg/mL (≈ 3.36 µM) | Active | 4 µg/mL (≈ 3.36 µM) | > 32 µg/mL | > 32 µg/mL | > 32 µg/mL | – |
| CNC(=O)C[C@@H]1NC(=O)c2csc(n2)-c2ccc(-c3nc(NC(=O)OCCN)cs3)nc2-c2csc(n2)-c2csc(n2)[C@H]([C@@H](O)c2ccccc2)NC(=O)CNC(=O)c2nc(sc2COC)[C@H](C(C)C)NC(=O)c2nc1sc2C | 1 µg/mL (≈ 0.845 µM) | Active | 1 µg/mL (≈ 0.845 µM) | – | 1 µg/mL (≈ 0.845 µM) | 16 µg/mL (≈ 13.5 µM) | inactive |
| CNC(=O)C[C@@H]1NC(=O)c2csc(n2)-c2ccc(-c3nc(NC(=O)OCCCN)cs3)nc2-c2csc(n2)-c2csc(n2)[C@H]([C@@H](O)c2ccccc2)NC(=O)CNC(=O)c2nc(sc2COC)[C@H](C(C)C)NC(=O)c2nc1sc2C | 1 µg/mL (≈ 0.835 µM) | Active | 1 µg/mL (≈ 0.835 µM) | – | 1 µg/mL (≈ 0.835 µM) | 16 µg/mL (≈ 13.4 µM) | inactive |
| CNC(=O)C[C@@H]1NC(=O)c2csc(n2)-c2ccc(-c3nc(NC(=O)OCCN4CCOCC4)cs3)nc2-c2csc(n2)-c2csc(n2)[C@H]([C@@H](O)c2ccccc2)NC(=O)CNC(=O)c2nc(sc2COC)[C@H](C(C)C)NC(=O)c2nc1sc2C | 1 µg/mL (≈ 0.798 µM) | Active | 0.5 µg/mL (≈ 0.399 µM) | – | 0.5 µg/mL (≈ 0.399 µM) | > 32 µg/mL | inactive |
| CNC(=O)C[C@@H]1NC(=O)c2csc(n2)-c2ccc(-c3nc(NC(=O)O[C@H]4CC[C@@H](C(=O)O)CC4)cs3)nc2-c2csc(n2)-c2csc(n2)[C@H]([C@@H](O)c2ccccc2)NC(=O)CNC(=O)c2nc(sc2COC)[C@H](C(C)C)NC(=O)c2nc1sc2C | 0.125 µg/mL (≈ 0.0987 µM) | Active | 0.125 µg/mL (≈ 0.0987 µM) | – | 0.125 µg/mL (≈ 0.0987 µM) | 1 µg/mL (≈ 0.79 µM) | – |
| CNC(=O)C[C@@H]1NC(=O)c2csc(n2)-c2ccc(-c3nc(NC(=O)CC[C@@H](C)C(=O)O)cs3)nc2-c2csc(n2)-c2csc(n2)[C@H]([C@@H](O)c2ccccc2)NC(=O)CNC(=O)c2nc(sc2COC)[C@H](C(C)C)NC(=O)c2nc1sc2C | 0.25 µg/mL (≈ 0.204 µM) | Active | 0.125 µg/mL (≈ 0.102 µM) | – | 0.25 µg/mL (≈ 0.204 µM) | 4 µg/mL (≈ 3.27 µM) | inactive |
| CNC(=O)C[C@@H]1NC(=O)c2csc(n2)-c2ccc(-c3nc(NC(=O)C45CCC(C(=O)O)(CC4)CC5)cs3)nc2-c2csc(n2)-c2csc(n2)[C@H]([C@@H](O)c2ccccc2)NC(=O)CNC(=O)c2nc(sc2COC)[C@H](C(C)C)NC(=O)c2nc1sc2C | 0.25 µg/mL (≈ 0.196 µM) | Active | 0.125 µg/mL (≈ 0.0979 µM) | – | 0.25 µg/mL (≈ 0.196 µM) | 4 µg/mL (≈ 3.13 µM) | – |
| CNC(=O)C[C@@H]1NC(=O)c2csc(n2)-c2ccc(-c3nc(NC(=O)O[C@H]4C[C@@H](C(=O)O)C[C@@H]4N)cs3)nc2-c2csc(n2)-c2csc(n2)[C@H]([C@@H](O)c2ccccc2)NC(=O)CNC(=O)c2nc(sc2COC)[C@H](C(C)C)NC(=O)c2nc1sc2C | 2 µg/mL (≈ 1.58 µM) | Active | 1 µg/mL (≈ 0.789 µM) | – | 4 µg/mL (≈ 3.16 µM) | 2 µg/mL (≈ 1.58 µM) | – |
| CNC(=O)C[C@@H]1NC(=O)c2csc(n2)-c2ccc(-c3nc(C4=N[C@H](C(=O)N5CCC[C@H]5C(N)=O)CO4)cs3)nc2-c2csc(n2)-c2csc(n2)[C@H]([C@@H](O)c2ccccc2)NC(=O)CNC(=O)c2nc(sc2COC)[C@H](C(C)C)NC(=O)c2nc1sc2C | 0.25 µg/mL (≈ 0.194 µM) | Active | 0.5 µg/mL (≈ 0.387 µM) | – | 0.25 µg/mL (≈ 0.194 µM) | 1 µg/mL (≈ 0.775 µM) | – |
| CNC(=O)C[C@@H]1NC(=O)c2csc(n2)-c2ccc(-c3nc(NC(=O)c4ccc(C(=O)O)nc4)cs3)nc2-c2csc(n2)-c2csc(n2)[C@H]([C@@H](O)c2ccccc2)NC(=O)CNC(=O)c2nc(sc2COC)[C@H](C(C)C)NC(=O)c2nc1sc2C | 4 µg/mL (≈ 3.21 µM) | Active | 4 µg/mL (≈ 3.21 µM) | – | 8 µg/mL (≈ 6.42 µM) | > 32 µg/mL | – |
| CNC(=O)C[C@@H]1NC(=O)c2csc(n2)-c2ccc(-c3nc(NC(=O)O[C@H]4C[C@H](C(=O)O)C4)cs3)nc2-c2csc(n2)-c2csc(n2)[C@H]([C@@H](O)c2ccccc2)NC(=O)CNC(=O)c2nc(sc2COC)[C@H](C(C)C)NC(=O)c2nc1sc2C | 0.125 µg/mL (≈ 0.101 µM) | Active | 0.06 µg/mL (≈ 0.0484 µM) | – | 0.06 µg/mL (≈ 0.0484 µM) | 2 µg/mL (≈ 1.61 µM) | – |
| CNC(=O)C[C@@H]1NC(=O)c2csc(n2)-c2ccc(-c3nc(NC(=O)[C@H]4CC[C@@H](C(=O)O)C4)cs3)nc2-c2csc(n2)-c2csc(n2)[C@H]([C@@H](O)c2ccccc2)NC(=O)CNC(=O)c2nc(sc2COC)[C@H](C(C)C)NC(=O)c2nc1sc2C | 0.25 µg/mL (≈ 0.202 µM) | Active | 0.25 µg/mL (≈ 0.202 µM) | – | 0.25 µg/mL (≈ 0.202 µM) | 4 µg/mL (≈ 3.23 µM) | – |
